Most compounds without a hit are left out; they make up all but 2.2% or so of the library.
E-selectin induc: E-selectin induction in HUVECs, primary screen, imaging, HUVEC, immunofluorescence imaging, single point; P16581; normalized: neutral wells 0, TNF-alpha wells 100; activation, % at 7.58 µM; actives 0.37% (n = 260,000);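 active means mean E-selectin-positive cell signal at least 10% of the positive control, reached in at least 60% of replicates, without over 20% cell loss; inconclusive means no rule given, readout overlaps actives, possibly toxicity-flagged; inactive means the rest, including those meeting only one limit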
Target sequence (P16581 whole entry, looked up): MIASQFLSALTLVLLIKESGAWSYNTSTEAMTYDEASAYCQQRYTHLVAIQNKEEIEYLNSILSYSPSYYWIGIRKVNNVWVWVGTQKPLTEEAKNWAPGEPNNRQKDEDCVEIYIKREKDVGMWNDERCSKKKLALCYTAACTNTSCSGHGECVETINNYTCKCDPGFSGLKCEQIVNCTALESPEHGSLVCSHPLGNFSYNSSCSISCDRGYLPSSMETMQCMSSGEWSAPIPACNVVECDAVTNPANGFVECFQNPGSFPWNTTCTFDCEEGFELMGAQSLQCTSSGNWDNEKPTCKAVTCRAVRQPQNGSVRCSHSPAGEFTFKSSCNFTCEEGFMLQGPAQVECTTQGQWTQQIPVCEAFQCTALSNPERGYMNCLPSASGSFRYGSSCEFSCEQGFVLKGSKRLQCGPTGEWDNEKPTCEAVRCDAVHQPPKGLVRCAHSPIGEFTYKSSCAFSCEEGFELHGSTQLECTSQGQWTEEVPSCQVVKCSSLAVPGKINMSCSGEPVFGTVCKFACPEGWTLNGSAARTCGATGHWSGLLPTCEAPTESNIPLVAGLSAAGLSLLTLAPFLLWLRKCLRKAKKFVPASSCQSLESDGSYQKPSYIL
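assay system = HUVEC, human umbilical vein endothelial cells | input = 3,000 HUVEC seeded per well | medium = EGM-2 growth medium on 0.1% gelatin-coated wells | dosing = one compound dose added by pin transfer | signal = immunofluorescence imaging | read-out basis = % PE-positive cells | control set = TNF-alpha, DMSO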
DENV2 CPE: inhibitors of DENV2 cytopathic effect, primary screen, cell-based, plate reader, single concentration; DENV2-infected cells, cytopathic effect rescue; CPE inhibition, % at 9.99 µM; actives 1.7% (n = 350,000); AID 651640, 2012; in the data active means CPE inhibition above about 20%, passing the limit was not always enough; inconclusive means no clear call, values can overlap the other calls; tested in BHK-21 cells;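 further: 0% = median of neutral control wells and 100% = median of positive control wells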
C2C12 statin: suppressors of statin myotoxicity in C2C12 myotubes, primary screen, cell-based, single point, plate reader | AID 602340, 2012 | rescue of ATP level, % at 7.49 µM | C2C12 myotubes + simvastatin, ATP luminescence, 48 h; scaled: DMSO 0, geranylgeraniol control 100 | actives 0.78% (n = 330,000);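 active means mean ATP rescue above about 67%, or every replicate alone reaching that limit, limit read from the data, passing the limit was not always enough; inconclusive means no clear call, values can overlap the other calls; inactive means mean under the limit and some replicate under it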;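 further: myotubes were challenged with 10 µM simvastatin during compound exposure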
* marks the source's active call; other numbers are inactive results; ! = not active in a repeat.

For COc1ccc(CN2CCC[C@]3(N[C@H](c4ccc(OC)cc4)[C@@H]4C(=O)N(Cc5ccccc5)C(=O)[C@@H]43)C2=O)cc1 the results were E-selectin induc -0.1, DENV2 CPE 17.5 and C2C12 statin 5.5.
Screening CC(C)NC(=O)N(C)C[C@H]1Oc2ncc(-c3ccccc3F)cc2C(=O)N([C@H](C)CO)C[C@@H]1C returned E-selectin induc -0.1, DENV2 CPE 1.5 and C2C12 statin 31.6.
CC=Cc1ccc2n(c1=O)C[C@H]1[C@H](CO)[C@@H](C(=O)NCc3ccccc3)N(S(C)(=O)=O)[C@@H]21 (mixture of isomers) was read as E-selectin induc 0.0, DENV2 CPE 0.0 and C2C12 statin 3.7.
`NCC[C@H]1CC[C@@H](NC(=O)Cc2ccncc2)[C@H](CO)O1` gave E-selectin induc 0.4, DENV2 CPE -7.9 and C2C12 statin -6.6.
Screening Cc1noc(C)c1NC(=O)N(C)C[C@H]1OCCCC[C@H](C)Oc2ccc(NS(=O)(=O)c3cccs3)cc2C(=O)N([C@H](C)CO)C[C@@H]1C returned E-selectin induc 0.2 and DENV2 CPE -5.8.
CN1C[C@H]2[C@@H](c3ccccc31)[C@H](CO)N2C(=O)c1ccccn1 was read as E-selectin induc -0.1, DENV2 CPE 28.0* and C2C12 statin -2.2.
Cc1nc(C)c(C(=O)C2=C(O)C(=O)N(CCCn3ccnc3)C2c2ccc(Cl)cc2)s1 (centres undefined) was read as C2C12 statin 127.9*.
`O=C(C[C@@H]1C=C[C@@H](NC(=O)c2ccc3c(c2)OCO3)[C@@H](CO)O1)NCc1ccc(Cl)cc1` gave E-selectin induc -0.5, DENV2 CPE -2.7 and C2C12 statin -4.9.
For COc1ccc(-c2noc(-c3ccccc3C(=O)Nc3cccnc3)n2)cc1OC the results were C2C12 statin 2.5.
O=C(C[C@@H]1CC[C@@H]2[C@H](COC[C@H](O)CN2Cc2cccc(C(F)(F)F)c2)O1)NCCc1ccncc1 was read as E-selectin induc 0.2, DENV2 CPE -5.2 and C2C12 statin 35.2.
`COc1ccccc1CN1C(=O)c2ccccc2[C@@H](C(=O)NCc2ccccc2)[C@@H]1c1ccc(CO)cc1` gave DENV2 CPE 3.0.
Screening O=C(Nc1ccc(N2CCOCC2)c(Cl)c1)c1cccnc1 returned C2C12 statin 91.9*.
`COc1ccc(NC(=O)N(C)C[C@@H]2OCCCC[C@@H](C)Oc3ccc(NC(=O)Nc4ccc(F)cc4)cc3C(=O)N([C@@H](C)CO)C[C@H]2C)cc1` gave E-selectin induc -0.2 and DENV2 CPE 1.2.
For Cc1ccc(C)c(S(=O)(=O)N2CCCC2CNC(=O)C(=O)NCCc2ccco2)c1 (centres undefined) the results were E-selectin induc -0.1, DENV2 CPE -1.1 and C2C12 statin -7.8.
Screening C[C@H](NC(=O)C[C@@H]1C=C[C@@H](NC(=O)C2CC2)[C@H](CO)O1)c1ccccc1 returned E-selectin induc 1.6, DENV2 CPE 2.7 and C2C12 statin -1.0.
Cc1ccc(C2C(=O)N(C3CCC(C)CC3)CC(=O)N2C2CCCC2)cc1 (centres undefined) was read as C2C12 statin 124.0*.
`C[C@@H]1CCCCO[C@@H](CN(C)C(=O)Cc2ccccc2)[C@@H](C)CN([C@H](C)CO)C(=O)c2cc(NS(=O)(=O)c3ccc(F)cc3)ccc2O1` gave E-selectin induc 0.0 and DENV2 CPE -8.7.
For C[C@@H]1CN([C@@H](C)CO)C(=O)Cc2cc(NC(=O)c3ccncc3)ccc2O[C@H]1CN(C)Cc1ccc(Oc2ccccc2)cc1 the results were E-selectin induc 313.2*, DENV2 CPE 2.3 and C2C12 statin 10.9.
CCC1S/C(=C(\C#N)C(=O)NCc2ccco2)N(c2ccc(F)cc2)C1=O (centres undefined) was read as C2C12 statin 13.4.
O=C1c2ccccc2NC(c2cccc(F)c2)N1Cc1ccco1 (centres undefined) was read as DENV2 CPE -2.3 and C2C12 statin 114.5*.
CC(=O)N1Cc2cc(C(=O)NCC(F)(F)F)nc(-c3cccc(-c4cncnc4)c3)c2[C@@H]1CCO was read as E-selectin induc 0.4 and DENV2 CPE 20.7*.
For O=C(NCc1ccccc1)C1CCCN(S(=O)(=O)c2ccc(-n3cnnn3)cc2)C1 (centres undefined) the results were E-selectin induc 31.3*, DENV2 CPE inconclusive and C2C12 statin 6.1.
Screening Cc1ccc(C(=O)OCC(=O)NC(=O)c2cccn2C)cc1 returned DENV2 CPE 13.5 and C2C12 statin 2.3.
For COc1ccc(C(=O)Nc2nc(C)cc(C)n2)cc1 the results were E-selectin induc 1.3 and DENV2 CPE 1.9.
CC(C)CC(NC(=O)C1CCC(C)CC1)C(=O)Nc1cccnc1 (centres undefined) was read as C2C12 statin 108.3*.
CNC[C@H]1OCCCC[C@H](C)Oc2ccc(NS(=O)(=O)c3ccccc3)cc2C(=O)N([C@@H](C)CO)C[C@H]1C was read as E-selectin induc 0.0, DENV2 CPE inconclusive and C2C12 statin 6.6.
For CO[C@@H]1CN(C)C(=O)c2ccc(NC(=O)c3cccc(F)c3)cc2OC[C@H](C)N(C(C)=O)C[C@@H]1C the results were E-selectin induc -0.2, DENV2 CPE 34.1* and C2C12 statin 8.2.
Screening CN1CCN(C(=O)C[C@H]2CC[C@@H]3[C@@H](COc4ccc(NC(=O)C5CCC5)cc4C(=O)N3C)O2)CC1 returned E-selectin induc 0.1 and DENV2 CPE 24.1*.
Screening COc1ccc(NC(=O)N(C)C[C@H]2Oc3c(NS(=O)(=O)c4ccc(OC)cc4)cccc3C(=O)N([C@H](C)CO)C[C@@H]2C)cc1 returned E-selectin induc -0.1, DENV2 CPE 28.2*! and C2C12 statin 5.1.
COc1ccc(CN=Cc2c(O)[nH]c3ccccc23)cc1 was read as DENV2 CPE 1.9.
`COc1ccc(CNC(=O)C2CCN(C(=O)c3ccc(-c4ccccc4)cc3)CC2)cc1` gave DENV2 CPE 3.2 and C2C12 statin 2.6.
For CN1C(=O)c2cc(NC(=O)c3cccc(F)c3)ccc2OC[C@@H]2O[C@H](CC(=O)NC3CCC3)CC[C@H]21 the results were E-selectin induc 0.1, DENV2 CPE -4.5 and C2C12 statin -6.1.
For CS(=O)(=O)N1[C@@H]2c3ccc(-c4ccccc4F)c(=O)n3C[C@@H]2[C@@H](CO)[C@@H]1C(=O)NCC1CC1 the results were E-selectin induc -0.2 and DENV2 CPE -4.2.
`CC(=O)N1Cc2cc(C(=O)NCC(F)(F)F)nc(-c3cccc(-c4cc5ccccc5o4)c3)c2[C@H]1CCO` gave E-selectin induc 1.5 and DENV2 CPE 25.5*!.
Screening CCOC(=O)C1=C(C)C(c2ccccc2O)NC(=O)N1 (centres undefined) returned C2C12 statin 86.6*.
For CC(Sc1nnnn1-c1ccccc1)C(=O)NC1CCCC1 (centres undefined) the results were DENV2 CPE -0.9 and C2C12 statin -3.5.
`Cc1ccc(-c2ccc(S(=O)(=O)NCC3CCCO3)cc2)cc1` (centres undefined) gave E-selectin induc 4.2.
CN(C)S(=O)(=O)c1cccc(C(=O)NCC2(N3CCOCC3)CCCCC2)c1 was read as E-selectin induc 1.7, DENV2 CPE -0.8 and C2C12 statin 12.1.
